In ChEMBL document CHEMBL1136968, “Structurally simple inhibitors of lanosterol 14alpha-demethylase are efficacious in a rodent model of acute Chagas disease” (J Med Chem, 2009):
The source made the active and inactive calls. The calls are words filed in the database; no cut-off is given here.

How the values were obtained:
[1] = Cmax in Trypanosoma cruzi infected BALB/c mouse model of acute Chagas disease at 50 mg/kg, po administered as single dose; format: ADME, organism-based; design: dose 50 mg/kg, route oral; details: in vivo
Outline: (§1)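 BALB/c females, 7–8 weeks, ~20 g, groups of three; single oral gavage at 50 mg/kg, given as a 10 mg/ml suspension in 20% (w/v) hydroxypropyl beta-cyclodextrin, 100 µL. Tail blood (40 µL) taken at timed intervals into heparinized capillaries. Plasma was separated, frozen and analysed later. Sampling ran to 5 hr. Values are averages from 3 mice.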

[2] = AUC (0 to 5 hrs) in Trypanosoma cruzi infected BALB/c mouse model of acute Chagas disease at 50 mg/kg, po administered as single dose; format: ADME, organism-based; design: dose 50 mg/kg, route oral; details: in vivo; outline: as §1
Trypanosoma cruzi [3] = assay: (§2) Antitrypanosomal activity against Trypanosoma cruzi Tulahuen infected BALB/c mouse model of acute Chagas disease assessed as parasitemia burden in blood at 50 mg/kg, po administered twice daily 7 days after parasite infection for 21 days measured 100 days postinfection by PCR assay relative to untreated control; format: functional, organism-based; design: dose 50 mg/kg
Outline: (§3)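 BALB/c females, 7–8 weeks, infected subcutaneously with 1 × 10^4 Tulahuen trypomastigotes; all were parasitemic by day 7. Groups of 6 were dosed by oral gavage twice daily on days 7–27 in 20% (w/v) hydroxypropyl beta-cyclodextrin, 100 µL per dose; vehicle group as control. Parasitemia was counted in 5 µL tail blood over 50 high-power fields through day 97. At day 100, 200 µL whole blood was tested by PCR.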

[4] = Toxicity against mouse 3T3 cells by resazurin assay; format: cell-based; details: NIH3T3 cells
Outline: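 Murine 3T3 fibroblasts screened separately from the parasites. Host-cell growth was quantified by resazurin read-out and EC50 determined.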

Mus musculus [5] = assay: Toxicity in Trypanosoma cruzi Tulahuen infected BALB/c mouse model of acute Chagas disease assessed as incidence of side effects at 50 mg/kg, po administered twice daily 7 days after parasite infection for 21 days; format: organism-based; design: dose 50 mg/kg, route oral; details: in vivo; outline: as §3
[6] = biological target: Sterol 14-alpha demethylase (Trypanosoma cruzi (strain CL Brener)) (UniProt Q7Z1V1); assay: Binding affinity to Trypanosoma cruzi lanosterol 14-alpha-demethylase expressed in Escherichia coli assessed as enzyme spectral change by difference spectroscopy
[7] = biological target: Sterol 14-alpha demethylase (Trypanosoma cruzi (strain CL Brener), UniProt Q7Z1V1); assay: Binding affinity to Trypanosoma cruzi lanosterol 14-alpha-demethylase expressed in Escherichia coli assessed as equilibrium dissociation constant for enzyme-inhibitor complex by difference spectroscopy
Trypanosoma cruzi [8] = assay: Antitrypanosomal activity against Trypanosoma cruzi Tulahuen amastigotes in mouse 3T3 cells by beta-galactosidase reporter gene assay; format: functional, organism-based; details: NIH3T3
Outline: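 Tulahuen strain (TCII lineage) grown as intracellular amastigotes in murine 3T3 fibroblasts in 96-well plates. EC50 determined from triplicate screens. Standard errors within assays stayed below 15%.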

[9] = Tmax in Trypanosoma cruzi infected BALB/c mouse model of acute Chagas disease at 50 mg/kg, po administered as single dose; format: ADME, organism-based; design: dose 50 mg/kg, route oral; details: in vivo; outline: as §1
Mus musculus [10] = assay: Toxicity in Trypanosoma cruzi Tulahuen infected BALB/c mouse model of acute Chagas disease assessed as mouse survival at 50 mg/kg, po administered twice daily 7 days after parasite infection for 21 days measured 100 days postinfection; format: organism-based; design: dose 50 mg/kg, route oral; details: in vivo, 2400 h
Outline: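 Subcutaneous infection of female BALB/c mice (7–8 wk) with 1 × 10^4 Tulahuen trypomastigotes. Groups of 6 given oral gavage twice daily, days 7–27, in 20% (w/v) hydroxypropyl beta-cyclodextrin. Parasitemia followed by counting 50 high-power fields of 5 µL tail blood through day 97. Pre-morbid mice euthanized; survival and side effects recorded to termination at day 100.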

[11] = Half life in mouse at 30 mg/kg, po; format: ADME, organism-based; design: dose 30 mg/kg, route oral; details: in vivo
Trypanosoma cruzi [12] = assay: Antitrypanosomal activity against Trypanosoma cruzi infected mouse model of acute Chagas disease assessed as parasitemia burden in blood at 50 mg/kg, po administered twice daily for 14 days relative to untreated control; format: functional
[13] = Plasma concentration in mouse at 30 mg/kg, po after 1 hr; format: ADME, organism-based; design: dose 30 mg/kg, route oral
Trypanosoma cruzi [14] = assay: as §2, with “20” for “50”; format: functional, organism-based; design: dose 20 mg/kg
Outline: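 Female BALB/c mice (7–8 wk) infected s.c. with 1 × 10^4 Tulahuen trypomastigotes; blood parasites seen by day 7. Groups of 6 dosed by oral gavage twice daily, days 7–27, in 20% (w/v) hydroxypropyl beta-cyclodextrin vehicle. Vehicle group as control. Mice sacrificed at day 100; 200 µL whole blood tested by PCR for T. cruzi; scored as positive mice per group.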

[15] = Terminal half life in mouse; format: ADME, organism-based; details: in vivo, read-out: beta t1/2 (converted)
[16] = Terminal half life in rat; format: ADME, organism-based; details: in vivo, read-out: beta t1/2 (converted)

Sterol 14-alpha demethylase (Trypanosoma cruzi (strain CL Brener)), sequence (Q7Z1V1 whole entry, looked up): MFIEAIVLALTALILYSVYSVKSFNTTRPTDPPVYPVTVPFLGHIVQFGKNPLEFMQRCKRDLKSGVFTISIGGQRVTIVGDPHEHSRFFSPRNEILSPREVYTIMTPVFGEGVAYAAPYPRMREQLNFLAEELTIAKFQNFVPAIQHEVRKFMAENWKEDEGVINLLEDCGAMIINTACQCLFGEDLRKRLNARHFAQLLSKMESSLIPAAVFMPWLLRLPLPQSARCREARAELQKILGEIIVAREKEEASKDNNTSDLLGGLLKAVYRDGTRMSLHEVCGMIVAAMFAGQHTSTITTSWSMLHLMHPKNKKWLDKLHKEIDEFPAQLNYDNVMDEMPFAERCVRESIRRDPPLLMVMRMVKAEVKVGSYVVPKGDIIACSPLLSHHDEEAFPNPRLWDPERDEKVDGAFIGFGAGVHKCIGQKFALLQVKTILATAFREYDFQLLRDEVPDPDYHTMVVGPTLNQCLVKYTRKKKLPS
Sterol 14-alpha demethylase, sequence (Q7Z1V1 whole entry): as the sequence (Q7Z1V1 whole entry, looked up) above

## Nc1cc(-c2ccccc2)ccc1Cn1cncc1CNc1ccc(Cl)c(-c2ccccc2)c1
[1]
  Cmax: 2400 ng/mL
[2]
  AUC(0-t) at 4 h: 6300 ng·h/mL
Trypanosoma cruzi [3]
  Activity: inactive
[4]
  EC50: > 1000 nM
Mus musculus [5]
  Activity: Non-toxic
[6]
  Activity: Active
[7]
  Kd: < 2200 nM
Trypanosoma cruzi [8]
  EC50: 1.2 nM
[9]
  Tmax: 0.8 h
Mus musculus [10]
  Activity: Non-toxic

## c1ccc(-c2ccc(Cn3cncc3CNc3ccc(-c4nc5ccccc5s4)c(-c4ccccc4)c3)cc2)cc1
[11]
  half-life: 4 h
[4]
  EC50: > 1000 nM
Trypanosoma cruzi [12]
  Activity: 1%
[13]
  concentration at 1 h: 16 µM
Trypanosoma cruzi [8]
  EC50: 7 nM

## Nc1cc(-c2ccccc2)ccc1Cn1cncc1CNc1ccc(-c2nc3ccccc3s2)c(-c2ccccc2)c1
[1]
  Cmax: 7200 ng/mL
[2]
  AUC(0-t) at 4 h: 28700 ng·h/mL
[4]
  EC50: > 1000 nM
Mus musculus [5]
  Activity: Non-toxic
[6]
  Activity: Active
[7]
  Kd: < 2200 nM
Trypanosoma cruzi [14]
  Activity: Active
Trypanosoma cruzi [8]
  EC50: 0.4 nM
[9]
  Tmax: 1.7 h
Mus musculus [10]
  Activity: Non-toxic

## CC[C@@H]([C@H](C)O)n1ncn(-c2ccc(N3CCN(c4ccc(OC[C@@H]5CO[C@@](Cn6cncn6)(c6ccc(F)cc6F)C5)cc4)CC3)cc2)c1=O [POSACONAZOLE]
[15]
  half-life: 7 h
[16]
  half-life: 7 h
Trypanosoma cruzi [14]
  Activity: Active
